Assay outcomes: PubChem BioAssay, Johns Hopkins Ion Channel Center
TRPC4 agonist: opens the mouse TRPC4 cation channel; Q9QUQ5; HEK293 TRPC4beta/mu-opioid, Fluo4 calcium fluorescence; stronger effect = higher value; B-score at 10 µM; 310,000 tested, 0.49% active; AID 2237;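 active means B-score above 5 SD of library B-scores, and initial fluorescence ratio not above library mean plus 5 SD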;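 further: positive B-score marks a calcium rise read as TRPC4 activation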
Target sequence (Q9QUQ5 whole entry, looked up): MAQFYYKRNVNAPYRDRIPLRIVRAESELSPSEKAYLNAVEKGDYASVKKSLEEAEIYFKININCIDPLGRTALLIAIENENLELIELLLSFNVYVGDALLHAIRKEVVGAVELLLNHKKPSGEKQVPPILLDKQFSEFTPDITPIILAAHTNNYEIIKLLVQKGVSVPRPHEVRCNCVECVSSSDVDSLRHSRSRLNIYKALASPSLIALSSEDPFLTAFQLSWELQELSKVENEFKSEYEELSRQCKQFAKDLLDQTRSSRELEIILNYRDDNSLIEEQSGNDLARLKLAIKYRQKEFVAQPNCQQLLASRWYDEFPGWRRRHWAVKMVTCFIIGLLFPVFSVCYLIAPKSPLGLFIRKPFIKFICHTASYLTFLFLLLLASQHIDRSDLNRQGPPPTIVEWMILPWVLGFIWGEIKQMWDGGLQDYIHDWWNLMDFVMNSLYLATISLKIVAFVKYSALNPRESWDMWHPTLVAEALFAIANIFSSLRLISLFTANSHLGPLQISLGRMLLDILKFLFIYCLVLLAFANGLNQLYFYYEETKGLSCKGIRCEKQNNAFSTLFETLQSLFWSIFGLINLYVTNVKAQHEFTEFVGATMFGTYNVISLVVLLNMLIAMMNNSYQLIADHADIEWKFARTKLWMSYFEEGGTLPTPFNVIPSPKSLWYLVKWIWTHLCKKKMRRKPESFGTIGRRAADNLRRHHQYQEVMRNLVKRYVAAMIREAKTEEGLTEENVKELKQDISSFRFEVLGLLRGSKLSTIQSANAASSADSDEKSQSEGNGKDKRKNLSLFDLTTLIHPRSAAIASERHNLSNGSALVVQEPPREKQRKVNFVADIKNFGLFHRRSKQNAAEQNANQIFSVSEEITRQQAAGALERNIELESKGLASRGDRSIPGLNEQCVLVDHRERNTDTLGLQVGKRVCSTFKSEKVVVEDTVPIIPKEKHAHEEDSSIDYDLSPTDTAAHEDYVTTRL
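Material: HEK293 stable line with TRPC4beta plus mu-opioid receptor; technique: Fluo4 calcium-sensitive dye fluorescence, kinetic, 1 Hz baseline; timing: Fluo4 dye loading 45 min at room temperature, 110 s recording; controls: assay buffer as low control, maximal DAMGO as high control; read-out: integrated baseline-normalised fluorescence ratio, converted to per-well B score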
TRPC6 inh: blocks the mouse TRPC6 cation channel; B-score at 10 µM; 310,000 tested, 1.1% active; AID 2553; Q61143; HEK293-TRPC6, membrane potential dye, ACh-evoked depolarization; stronger effect = lower value;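 active means B-score under library mean minus 3 SD, initial fluorescence not abnormally high, positive integrated signal ratio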;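 further: B-score derived from integrated fluorescence ratio over the kinetic read; more negative B-score means stronger inhibition of depolarization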
TRPC4 PAM: allosteric potentiators of mouse TRPC4 channel. Q9QUQ5. HEK293 TRPC4beta/mu-opioid, DAMGO EC20, Fluo-4 Ca2+ flux; stronger effect = higher value. B-score at 10 µM. 310,000 tested, 0.42% active. AID 2227;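 active means B-score of calcium response area above 5 SD of library B-scores, with initial fluorescence ratio within 5 SD of library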;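 further: B-score of integrated fluorescence ratio over time as area under calcium response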
TRPC4 block: blocks the mouse TRPC4 cation channel; Q9QUQ5; HEK293 TRPC4beta/mu-opioid, DAMGO-evoked Fluo4 calcium flux; stronger effect = lower value; B-score at 10 µM; 300,000 tested, 0.39% active; AID 2247;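 active means B-score over 3 SD under the library average, no early fluorescence shift, positive overall ratio signal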
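Assay system: TRPC4beta/mu-opioid receptor HEK293 cell line; compound dosing: single concentration per test compound; detection: Fluo4 Ca2+ flux fluorescence; evaluation: per-well B score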
TRPC6 activator: activates the mouse TRPC6 cation channel; Q61143; HEK293-TRPC6 membrane potential dye fluorescence; stronger effect = higher value; B-score at 10 µM; 310,000 tested, 0.13% active; AID 2550;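 active means B-score of the integrated fluorescence ratio above library mean plus 3 SD, and starting fluorescence ratio within library mean plus 5 SD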;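 further: higher score means more depolarization so channel activation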
Kir21 inh: blocks the mouse Kir2.1 inward-rectifier potassium channel. 310,000 tested, 0.85% active. HEK293-Kir2.1, FluxOR thallium flux fluorescence; stronger effect = lower value. AID 1672. B-score at 10 µM;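 active means fluorescence ratio B-score at or below minus 3 SD of library scores, with starting-brightness B-score within 2 SD, cut at about -4.2 in these data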;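 further: channel flux triggered by added potassium and thallium sulfate stimulus; B-score of peak minus minimum fluorescence over baseline after thallium stimulus; more negative B-score means stronger Kir2.1 block with less thallium influx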
TRPC4 spec 2: second selectivity test of TRPC6 inhibitors: effect on mouse TRPC4. shares compounds with TRPC6 inh. HEK293 TRPC4/MOR, membrane potential dye fluorescence; channel activated by saturating DAMGO dose. inhibition, % at 10 µM. 920 tested, 42% active. AID 2776;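 active means compounds whose fluorescence signal differed from control wells by over 3 SD, either direction, in both duplicate plates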
TRPC4 spec: tests whether TRPC6 inhibitors also affect mouse TRPC4 | shares compounds with TRPC6 inh | 920 tested, 61% active | activity change, negative = inhibition, % at 10 µM | AID 2777 | HEK293 TRPC4/mu-opioid, membrane potential fluorescence;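 active means rise or fall in signal beyond 3 SD of buffer-only wells in both replicate plates, either sign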;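 further: integrated kinetic ratio of fluorescence range over baseline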
HEK293 MPD ctr 2-1: parental HEK293 nonspecific activity of TRPC6 inhibitors, second screen; shares compounds with TRPC6 inh; parental HEK293 membrane potential dye fluorescence; maximal acetylcholine challenge after compound addition; signal change vs control, % at 10 µM; 920 tested, 31% active; AID 2779;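 active means membrane potential signal moving either way by over 3 SD of the maximum-effect control, in both duplicate plates, meaning non-specific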
HEK293 MPD ctr-1: counter-screen for TRPC6 inhibitors: effect in parental HEK293 cells | shares compounds with TRPC6 inh | parental HEK293 membrane potential dye fluorescence | membrane potential signal change, % at 10 µM | 920 tested, 60% active;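 active means membrane potential signal shifting up or down by more than 3 SD of buffer-only wells, on both duplicate plates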
HEK293 MPD ctr-2: checks TRPC6 modulator effects in parental HEK293 cells. membrane potential signal change, % at 10 µM. 2,400 tested, 51% active. AID 488924. membrane potential dye fluorescence. shares compounds with TRPC6 inh;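 active means membrane potential signal moves up or down beyond 5 SD from buffer-only wells, on both duplicate plates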
HEK293 MPD ctr 2-2: second counter-screen for TRPC6 modulators: effect in parental HEK293 cells. shares compounds with TRPC6 inh. membrane potential dye fluorescence; after compound, maximal acetylcholine stimulation. inhibition, % at 10 µM. 2,400 tested, 14% active. AID 488926;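 active means membrane potential signal drops by more than 5 SD from the mean control signal, in both duplicate plates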;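 further: plate controls were acetylcholine ECmax control wells for no effect and buffer only wells for full effect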
TRPC4/MOR mod: tests whether TRPC6 modulators also affect mouse TRPC4 | shares compounds with TRPC6 inh | HEK293 TRPC4/mu-opioid, membrane potential fluorescence | percent change from control (negative = decrease, positive = increase), % at 10 µM | 2,400 tested, 69% active;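 active means membrane potential signal moved up or down beyond 5 SD of buffer control wells, in both duplicate plates, actives on both sides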;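 further: plate controls were assay buffer wells for no effect and DAMGO maximal-effect wells for full effect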
TRPC4/MOR inh 2: second selectivity test of TRPC6 modulators against mouse TRPC4; 2,400 tested, 55% active; inhibition, % at 10 µM; HEK293 TRPC4/mu-opioid, membrane potential dye fluorescence; stimulated with maximal-effect DAMGO; shares compounds with TRPC6 inh; AID 488928;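 active means drop in membrane potential signal beyond 5 SD of the control wells in both duplicate plates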;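 further: TRPC4 counter screen for TRPC6 hits run under conditions tuned for TRPC6 not TRPC4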
TRPC6 block conf: confirmation of mouse TRPC6 inhibitors; shares compounds with TRPC6 inh; 3,300 tested, 43% active; inhibition, % at 10 µM; HEK293-TRPC6, membrane potential dye, ACh-evoked depolarization;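 active means fluorescence ratio falls more than 5 SD below the full-stimulation control mean, in both duplicate runs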;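 further: integrated fluorescence ratio of peak minus minimum over baseline after agonist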
TRPC6 act confirm: mouse TRPC6 activator confirmation. shares compounds with TRPC6 inh. HEK293-TRPC6 membrane potential dye fluorescence, FDSS. activation, % at 10 µM. 2,800 tested, 11% active;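 active means ratio signal rise beyond 5 SD above unstimulated control wells' mean, seen in both duplicate runs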;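 further: plate controls were buffer EC0 wells for no effect and acetylcholine ECmax response for full effect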
* marks the source's active call; other numbers are inactive results; i = inactive; . = no result shown. Compounds with a hit are over-represented: about 2.9% of the library has one in this group of screens.

SMILES	TRPC4 agonist	TRPC6 inh	TRPC4 PAM	TRPC4 block	TRPC6 activator	Kir21 inh	HEK293 MPD ctr-2	HEK293 MPD ctr 2-2	TRPC4/MOR mod	TRPC4/MOR inh 2	TRPC6 block conf	TRPC6 act confirm	others
Cc1cccc(CN2CCc3c([nH]c4ccccc34)C2CC(C)C)n1 (centres undefined)	i	i	i	i	i	-2.8	.	.	.	.	.	.
COc1ccc(C(=O)NCc2c(CC(C)C)oc(C)c2C(=O)O)cc1	i	i	i	i	i	0.59	.	.	.	.	.	.
O=C(Cn1c(=O)oc2cc(S(=O)(=O)NCc3ccccc3)ccc21)N1CCCC1	i	i	i	i	i	-0.75	.	.	.	.	.	.
Cc1cc(C)c2cc(CN(CCCN(C)C)C(=S)NCc3ccccc3)c(=O)[nH]c2c1	i	i	i	i	i	-3.3	.	.	.	.	.	.
O=C(CSc1c2c(nc3ccc(Cl)cc13)CCCC2)NCCCN1CCOCC1	i	-11*	i	i	i	0.1	.	.	.	.	i	i	TRPC4 spec 2=i;TRPC4 spec=i;HEK293 MPD ctr 2-1=34%*;HEK293 MPD ctr-1=i
Cc1ccc(-n2nc3c(c2NC(=O)C(C)C)CS(=O)(=O)C3)cc1	i	-5.5*	i	i	i	1.7	i	i	21%*	i	i	.
FC(F)c1nc2ccccc2[nH]1	i	i	i	i	i	0.45	.	.	.	.	.	.
CC(C)NCC(O)Cn1c2c(c3ccccc31)CCc1c-2cnn1-c1ccccc1 (centres undefined)	i	-10*	i	i	i	-6.1*	.	.	.	.	85%*	i	TRPC4 spec 2=28%*;TRPC4 spec=-23%*;HEK293 MPD ctr 2-1=40%*;HEK293 MPD ctr-1=-326%*
Cc1ccc(C(=O)c2cc([N+](=O)[O-])ccc2N2CCOCC2)c(C)c1	i	-5.4*	i	i	i	2.2	i	i	i	i	i	i
Cc1nc([N+](=O)[O-])cn1C(C)C	i	i	i	i	i	-0.25	.	.	.	.	.	.
COc1ccc(NC(=O)Cn2nnc(-c3ccccc3F)n2)cc1	i	i	i	i	i	0.98	.	.	.	.	.	.
O=C(NOC(=O)c1ccccc1F)c1ccc(OC(F)F)cc1	i	i	i	i	i	-0.53	.	.	.	.	.	.
Cc1ccc(S(=O)(=O)NNc2nc3ccccc3nc2C(F)(F)F)cc1	i	-7*	i	i	i	-0.06	.	.	.	.	i	i	TRPC4 spec 2=i;TRPC4 spec=i;HEK293 MPD ctr 2-1=i;HEK293 MPD ctr-1=i
COc1ccc(OCC(=O)NC2CCCN(Cc3ccc(Cl)cc3)C2)cc1 (centres undefined)	i	-6.2*	15*	i	i	-1.4	116%*	i	24%*	i	50%*	.
CCN1CCOC(CC(=O)Nc2ccc([N+](=O)[O-])cc2)C1=O (centres undefined)	i	i	i	i	i	-1.1	.	.	.	.	.	.
CCC(C)[C@H]1CNCCN1CCc1cc(C(F)(F)F)cc(C(F)(F)F)c1 (some centres undefined)	i	-7.2*	i	i	i	-2.7	.	.	.	.	i	i	TRPC4 spec 2=54%*;TRPC4 spec=i;HEK293 MPD ctr 2-1=i;HEK293 MPD ctr-1=i
CC(C)[N+](C)(C)CC#CC(O)(c1ccccc1)c1ccccc1	i	-9.2*	i	i	i	-1.1	.	.	.	.	85%*	i	TRPC4 spec 2=i;TRPC4 spec=i;HEK293 MPD ctr 2-1=25%*;HEK293 MPD ctr-1=i
COC(=O)c1cn(Cc2cc(OC)ccc2OC)cc(F)c1=O	i	-5.3*	i	i	i	0.99	i	i	i	i	i	i
CC(CC(=O)NCC1CCCO1)c1ccccc1 (centres undefined)	i	i	i	i	i	-1.6	.	.	.	.	.	.
Cc1[nH]n(-c2ccc(Br)cc2)c(=O)c1C=Nc1ccc(S(=O)(=O)Nc2nccs2)cc1	i	-5.8*	i	i	i	-0.37	i	i	-39%*	40%*	i	i
O=C(CSc1nc2cc(Cl)c(Cl)cc2[nH]1)c1ccc2c(c1)OCO2	i	i	i	i	i	0.68	.	.	.	.	.	.
COc1cc(CNC2CCCC2)cc(OC)c1OC	i	i	i	i	i	2.1	.	.	.	.	.	.
COP(=O)(OC)c1nc(-c2ccc([N+](=O)[O-])cc2)oc1N1CCCCC1	i	-7.1*	i	i	19*	-1	618%*	198%*	120%*	51%*	84%*	230%*
CN1CCN(c2ccc([N+](=O)[O-])cc2/C=N/NC(=O)c2ccc(F)cc2)CC1	i	-6*	i	i	i	-1.8	-174%*	i	-34%*	i	i	i
c1ccc(COc2ccccc2CNC23CC4CC(CC(C4)C2)C3)cc1	i	-6.3*	i	i	25*	-9.8*	922%*	i	196%*	73%*	65%*	266%*
CCCCCC(=O)Nc1cc(N(C)C)nc2ccccc12	i	-5.4*	i	i	i	-0.37	i	i	-10%*	48%*	i	i
CCOc1ccc(Nc2nc(NCC3CCCO3)c3ccccc3n2)cc1 (centres undefined)	i	-9.6*	i	-5*	i	-7.1*	.	.	.	.	i	i	TRPC4 spec 2=56%*;TRPC4 spec=-17%*;HEK293 MPD ctr 2-1=i;HEK293 MPD ctr-1=-150%*
